# Measured values reported in publication PMC11047177 (ESMO Open, 2024).
# Test: Phase I study NCT03854227: DLTs and adverse events
# Type: in vivo, human
# Procedure, shortened: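 Open-label, multicentre first-in-human trial in adults (ECOG 0–1) with advanced or metastatic tumours. Oral test compound, q.d. or b.i.d., on an empty stomach in continuous 28-day cycles. Part 1 started at 0.5 mg q.d., with escalation guided by a two-parameter Bayesian logistic regression model on cycle 1 DLTs. Part 2 ran at 6 mg q.d. AEs were graded by CTCAE 5.0 and summarised descriptively by dose level.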
# [1] = Part 2 N = 26, 6 mg q.d., any grade
# [2] = Part 2 N = 26, 6 mg q.d., grade ≥3
# [3] = overall (part 1 + part 2), N=54
smiles,measurement,setting,value
Cc1ncnc2c1ccn2[C@@H]1C[C@H](Oc2cc(C(F)F)c(F)c3c2CNCC3)[C@@H](O)[C@H]1O [PF-06939999],TRAE Anemia,"Part 1 N = 28, any grade",12 (43) n (%)
same,TRAE Any,"Part 1 N = 28, any grade",24 (86) n (%)
same,TRAE Decreased appetite,"Part 1 N = 28, any grade",6 (21) n (%)
same,TRAE Dysgeusia,"Part 1 N = 28, any grade",9 (32) n (%)
same,TRAE Dyspepsia,"Part 1 N = 28, any grade",2 (7) n (%)
same,TRAE Fatigue,"Part 1 N = 28, any grade",9 (32) n (%)
same,TRAE Hypomagnesemia,"Part 1 N = 28, any grade",4 (14) n (%)
same,TRAE Leukopenia,"Part 1 N = 28, any grade",3 (11) n (%)
same,TRAE Nausea,"Part 1 N = 28, any grade",8 (29) n (%)
same,TRAE Neutropenia,"Part 1 N = 28, any grade",3 (11) n (%)
same,TRAE Thrombocytopenia (including platelet count decreased),"Part 1 N = 28, any grade",9 (32) n (%)
same,TRAE Vomiting,"Part 1 N = 28, any grade",1 (4) n (%)
same,TRAE Weight decreased,"Part 1 N = 28, any grade",0 n (%)
same,TRAE Anemia,"Part 1 N = 28, grade ≥3",8 (29) n (%)
same,TRAE Any,"Part 1 N = 28, grade ≥3",12 (43) n (%)
same,TRAE Decreased appetite,"Part 1 N = 28, grade ≥3",0 n (%)
same,TRAE Dysgeusia,"Part 1 N = 28, grade ≥3",0 n (%)
same,TRAE Dyspepsia,"Part 1 N = 28, grade ≥3",0 n (%)
same,TRAE Fatigue,"Part 1 N = 28, grade ≥3",2 (7) n (%)
same,TRAE Hypomagnesemia,"Part 1 N = 28, grade ≥3",0 n (%)
same,TRAE Leukopenia,"Part 1 N = 28, grade ≥3",0 n (%)
same,TRAE Nausea,"Part 1 N = 28, grade ≥3",0 n (%)
same,TRAE Neutropenia,"Part 1 N = 28, grade ≥3",1 (4) n (%)
same,TRAE Thrombocytopenia (including platelet count decreased),"Part 1 N = 28, grade ≥3",6 (21) n (%)
same,TRAE Vomiting,"Part 1 N = 28, grade ≥3",0 n (%)
same,TRAE Weight decreased,"Part 1 N = 28, grade ≥3",0 n (%)
same,TRAE Anemia,[1],11 (42) n (%)
same,TRAE Any,[1],21 (81) n (%)
same,TRAE Decreased appetite,[1],7 (27) n (%)
same,TRAE Dysgeusia,[1],3 (12) n (%)
same,TRAE Dyspepsia,[1],4 (15) n (%)
same,TRAE Fatigue,[1],6 (23) n (%)
same,TRAE Hypomagnesemia,[1],1 (4) n (%)
same,TRAE Leukopenia,[1],2 (8) n (%)
same,TRAE Nausea,[1],9 (35) n (%)
same,TRAE Neutropenia,[1],1 (4) n (%)
same,TRAE Thrombocytopenia (including platelet count decreased),[1],13 (50) n (%)
same,TRAE Vomiting,[1],3 (12) n (%)
same,TRAE Weight decreased,[1],3 (12) n (%)
same,TRAE Anemia,[2],7 (27) n (%)
same,TRAE Any,[2],11 (42) n (%)
same,TRAE Decreased appetite,[2],0 n (%)
same,TRAE Dysgeusia,[2],0 n (%)
same,TRAE Dyspepsia,[2],0 n (%)
same,TRAE Fatigue,[2],1 (4) n (%)
same,TRAE Hypomagnesemia,[2],0 n (%)
same,TRAE Leukopenia,[2],1 (4) n (%)
same,TRAE Nausea,[2],0 n (%)
same,TRAE Neutropenia,[2],1 (4) n (%)
same,TRAE Thrombocytopenia (including platelet count decreased),[2],6 (23) n (%)
same,TRAE Vomiting,[2],0 n (%)
same,TRAE Weight decreased,[2],0 n (%)
same,TRAE Anemia,"Total N = 54, any grade",23 (43) n (%)
same,TRAE Any,"Total N = 54, any grade",45 (83) n (%)
same,TRAE Decreased appetite,"Total N = 54, any grade",13 (24) n (%)
same,TRAE Dysgeusia,"Total N = 54, any grade",12 (22) n (%)
same,TRAE Dyspepsia,"Total N = 54, any grade",6 (11) n (%)
same,TRAE Fatigue,"Total N = 54, any grade",15 (28) n (%)
same,TRAE Hypomagnesemia,"Total N = 54, any grade",5 (9) n (%)
same,TRAE Leukopenia,"Total N = 54, any grade",5 (9) n (%)
same,TRAE Nausea,"Total N = 54, any grade",17 (32) n (%)
same,TRAE Neutropenia,"Total N = 54, any grade",4 (7) n (%)
same,TRAE Thrombocytopenia (including platelet count decreased),"Total N = 54, any grade",22 (41) n (%)
same,TRAE Vomiting,"Total N = 54, any grade",4 (7) n (%)
same,TRAE Weight decreased,"Total N = 54, any grade",3 (6) n (%)
same,TRAE Anemia,"Total N = 54, grade ≥3",15 (28) n (%)
same,TRAE Any,"Total N = 54, grade ≥3",23 (43) n (%)
same,TRAE Decreased appetite,"Total N = 54, grade ≥3",0 n (%)
same,TRAE Dysgeusia,"Total N = 54, grade ≥3",0 n (%)
same,TRAE Dyspepsia,"Total N = 54, grade ≥3",0 n (%)
same,TRAE Fatigue,"Total N = 54, grade ≥3",3 (6) n (%)
same,TRAE Hypomagnesemia,"Total N = 54, grade ≥3",0 n (%)
same,TRAE Leukopenia,"Total N = 54, grade ≥3",1 (2) n (%)
same,TRAE Nausea,"Total N = 54, grade ≥3",0 n (%)
same,TRAE Neutropenia,"Total N = 54, grade ≥3",2 (4) n (%)
same,TRAE Thrombocytopenia (including platelet count decreased),"Total N = 54, grade ≥3",12 (22) n (%)
same,TRAE Vomiting,"Total N = 54, grade ≥3",0 n (%)
same,TRAE Weight decreased,"Total N = 54, grade ≥3",0 n (%)
same,Patients who discontinued treatment due to AEs,"all 54 patients, 6 patients",11%
same,Recommended part 2 dose (RP2D),"oral, selected from safety and PK/PD modeling",6 mg q.d.
same,Grade ≥3 TRAE Anemia,[3],28%
same,Grade ≥3 TRAE Fatigue,[3],6%
same,Grade ≥3 TRAE Neutropenia,[3],4%
